Among the data in ChEMBL document CHEMBL3352649, “2,2'-Dihydroxybenzophenones and their carbonyl N-analogues as inhibitor scaffolds for MDR-involved human glutathione transferase isoenzyme A1-1” (Bioorg Med Chem, 2014) are inhibition, IC50 and Ki values, retold here.

Broadly, the inhibition is how much of the control response was suppressed. As usually defined, the IC50 is the concentration that inhibits the measured activity by half. In general, Ki refers to a measure of affinity in units of concentration, obtained from inhibition or displacement.

Experiment [1] has as its target T1, Glutathione S-transferase A1 (Homo sapiens) (UniProt P08263).
T1 sequence (whole entry): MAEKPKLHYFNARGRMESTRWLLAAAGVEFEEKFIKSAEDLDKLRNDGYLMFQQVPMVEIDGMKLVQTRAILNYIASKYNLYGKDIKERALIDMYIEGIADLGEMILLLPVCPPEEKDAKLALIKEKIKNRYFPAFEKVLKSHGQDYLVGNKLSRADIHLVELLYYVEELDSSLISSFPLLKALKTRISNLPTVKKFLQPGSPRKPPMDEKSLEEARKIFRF
Nature of the experiment: Inhibition of human GSTA1 activity assessed as conjugation between CDNB and GSH at 25 uM. Summed up: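 1 mL of 100 mM potassium phosphate pH 6.5, 0.75 µmol GSH, 25 nmol compound (from 5 mM DMSO stock), enzyme; 1 min at 25 °C, then 0.3 µmol CDNB. Read at 340 nm. Remaining activity is relative to a 5 µL DMSO replacement, mean of three assays.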

The target in experiment [2] is T2, Glutathione S-transferase A1 (Homo sapiens, UniProt P08263).
T2 sequence (P08263 whole entry): T1 sequence (whole entry)
Nature of the experiment: Inhibition of human GSTA1 activity assessed as conjugation between CDNB and GSH.

Experiment [3] addresses T2, Glutathione S-transferase A1. Nature of the experiment: Mixed-type inhibition of human GSTA1 activity by double reciprocal Lineweaver-Burk graph.

`O=C(c1ccccc1O)c1ccccc1O`: in experiment [1], the inhibition stood at 0%.

For `O=C(c1ccccc1O)c1cc(Br)ccc1O`, the IC50 in experiment [2] is 0.24 µM. In addition, the inhibition in experiment [1] is 87.7%. Moreover, the Ki in experiment [3] was 0.36 µM.
